Results as given in publication PMC11758009 (Scientific Reports, 2025).

Legend:
[1] = system: LAT1, LAT2, LAT3, LAT4, B^0AT1, ATB^0,+; settings: cited from earlier work
[2] = system: S2-LAT1 cells; settings: LAT1-expressing cells; cited from earlier work
[3] = molecular target: T1, LAT1 (Homo sapiens, UniProt Q01650); experiment: Inhibition of L-[14C]leucine uptake in HEK293-hLAT1 cells; type: cell-based
Outline: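 HEK293-hLAT1 cells grown 2 days on poly-D-lysine, then preincubated 10 min at 37 °C in Na⁺-free choline-HBSS (HEPES, pH 7.4). L-[¹⁴C]leucine (1–400 µM) uptake for 1 min, with test compound added from DMSO alongside the substrate at two levels (0.1/0.5 or 1/5 µM) or with DMSO alone. Cells washed ice-cold, lysed in NaOH, counted by scintillation, normalised to BCA protein. Michaelis–Menten and Lineweaver–Burk fits gave Ki; mean ± S.D., n = 4.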
Target sequence in this assay (Q01650 whole entry): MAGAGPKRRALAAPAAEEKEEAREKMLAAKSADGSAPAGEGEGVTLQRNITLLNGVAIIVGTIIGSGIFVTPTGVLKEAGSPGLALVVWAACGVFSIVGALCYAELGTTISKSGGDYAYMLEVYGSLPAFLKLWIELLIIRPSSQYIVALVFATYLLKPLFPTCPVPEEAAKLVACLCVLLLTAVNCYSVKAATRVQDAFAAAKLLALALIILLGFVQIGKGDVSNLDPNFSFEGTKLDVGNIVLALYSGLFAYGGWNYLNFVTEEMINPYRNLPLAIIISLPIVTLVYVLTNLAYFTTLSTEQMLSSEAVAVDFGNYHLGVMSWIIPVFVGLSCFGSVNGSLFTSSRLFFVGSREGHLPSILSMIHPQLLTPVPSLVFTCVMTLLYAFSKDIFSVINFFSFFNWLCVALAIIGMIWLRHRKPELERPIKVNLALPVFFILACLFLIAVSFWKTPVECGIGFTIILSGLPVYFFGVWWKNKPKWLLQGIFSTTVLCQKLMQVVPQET
Target sequence in this assay (P08195 103-630 partner): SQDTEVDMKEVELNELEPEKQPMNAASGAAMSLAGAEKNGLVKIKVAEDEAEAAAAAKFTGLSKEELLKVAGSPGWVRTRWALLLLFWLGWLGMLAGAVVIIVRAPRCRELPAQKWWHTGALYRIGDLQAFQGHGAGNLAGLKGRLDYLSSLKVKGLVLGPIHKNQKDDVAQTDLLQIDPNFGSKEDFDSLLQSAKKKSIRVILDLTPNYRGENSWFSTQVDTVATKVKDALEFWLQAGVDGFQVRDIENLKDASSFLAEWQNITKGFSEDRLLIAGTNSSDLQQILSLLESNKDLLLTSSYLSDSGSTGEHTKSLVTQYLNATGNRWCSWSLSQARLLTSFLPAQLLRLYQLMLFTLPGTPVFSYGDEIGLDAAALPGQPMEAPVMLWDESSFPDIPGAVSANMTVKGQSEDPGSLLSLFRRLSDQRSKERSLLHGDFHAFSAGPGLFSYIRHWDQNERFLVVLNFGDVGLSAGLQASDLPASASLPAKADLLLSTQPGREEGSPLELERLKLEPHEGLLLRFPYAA

[4] = molecular target: y^+LAT1 (Homo sapiens, UniProt Q9UM01); experiment: Xenopus oocyte expression system, L-[14C]leucine uptake by y+LAT1; type: cell-based; settings: 1 and 10 µM compound; 50 µM substrate; 30 min; ND96
Outline: (§1)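 Defolliculated Xenopus laevis oocytes injected with transporter cRNA (25 ng/oocyte) plus equimolar 4F2hc cRNA, and assayed 2–4 days later. Uptake of 50 µM L-[¹⁴C]leucine at room temperature with test compound at 1 or 10 µM. Buffers were ND96 (pH 7.5) or a Na⁺-free version with choline chloride in place of NaCl. Scintillation counting; mean ± S.D., n = 5–13, three oocyte batches.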

[5] = system: biliary tract cancer; settings: phase II, patients with biliary tract cancer; cited from earlier work
[6] = molecular target: ASCT1 (Homo sapiens, UniProt P43007); experiment: Xenopus oocyte expression system, L-[14C]alanine uptake by ASCT1; type: cell-based; settings: 1 and 10 µM compound; 50 µM substrate; 30 min; ND96
Outline: (§2)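 Defolliculated Xenopus laevis oocytes injected with transporter cRNA (25 ng/oocyte), assayed 2–4 days after injection. Uptake at room temperature of 50 µM radiolabelled substrate with test compound at 1 or 10 µM. Buffers were ND96 (pH 7.5) for Na⁺-dependent transport, or a Na⁺-free version with choline chloride. Scintillation counting; mean ± S.D., n = 5–13, three independent oocyte batches.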

[7] = molecular target: y^+LAT2 (Homo sapiens, UniProt Q92536); experiment: Xenopus oocyte expression system, L-[14C]leucine uptake by y+LAT2; type: cell-based; settings: 1 and 10 µM compound; 50 µM substrate; 30 min; ND96
Outline: as §1

[8] = molecular target: SNAT5 (Homo sapiens, UniProt Q8WUX1); experiment: Xenopus oocyte expression system, L-[14C]glutamine uptake by SNAT5; type: cell-based; settings: 1 and 10 µM compound; 50 µM substrate; 30 min; ND96
Outline: as §2

[9] = molecular target: LAT4 (Homo sapiens, UniProt Q8N370); experiment: Xenopus oocyte expression system, L-[14C]leucine uptake by LAT4; type: cell-based; settings: 1 and 10 µM compound; 50 µM substrate; 30 min
Outline: as §2

[10] = molecular target: SNAT4 (Homo sapiens, UniProt Q969I6); experiment: Xenopus oocyte expression system, L-[14C]alanine uptake by SNAT4; type: cell-based; settings: 10 µM compound; 50 µM substrate; 30 min; ND96
Outline: as §2

[11] = molecular target: ATB^0,+ (Homo sapiens, UniProt Q9UN76); experiment: Xenopus oocyte expression system, L-[14C]leucine uptake by ATB0,+; type: cell-based; settings: 1 and 10 µM compound; 50 µM substrate; 30 min; ND96
Outline: (§3)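 Defolliculated Xenopus laevis oocytes injected with transporter cRNA (25 ng/oocyte) or with water as control, assayed 2–4 days after injection. Uptake over 30 min at room temperature of 50 µM labelled substrate: L-[¹⁴C]leucine for ATB0,+, L-[¹⁴C]tyrosine for TAT1, L-[¹⁴C]cystine for b0,+. Test compound at 1 or 10 µM. Scintillation counting; mean ± S.D., n = 5–13, three oocyte batches.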

[12] = molecular target: ASCT2 (Homo sapiens, UniProt Q15758); experiment: Xenopus oocyte expression system, L-[14C]alanine uptake by ASCT2; type: cell-based; settings: 1 and 10 µM compound; 50 µM substrate; 30 min; ND96
Outline: as §2

[13] = molecular target: LAT2 (Homo sapiens, UniProt Q9UHI5); experiment: Xenopus oocyte expression system, L-[14C]alanine uptake by LAT2; type: cell-based; settings: 1 and 10 µM compound; 50 µM substrate; 30 min
Outline: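 Defolliculated Xenopus laevis oocytes were injected with polyadenylated human LAT2 cRNA (25 ng/oocyte) plus equimolar 4F2hc cRNA. Water-injected oocytes served as controls. After 2–4 days, oocytes took up 50 µM ¹⁴C-labelled substrate for 30 min at room temperature, with or without test compound, in ND96 (pH 7.5) or its Na⁺-free choline chloride version. Radioactivity was determined by liquid scintillation counting.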

[14] = system: S2-LAT2 cells; settings: LAT2-expressing cells; cited from earlier work
[15] = system: b^0,+; experiment: Xenopus oocyte expression system, L-[14C]cystine uptake by b0,+; type: cell-based; settings: 1 and 10 µM compound; 50 µM substrate; 30 min; Na+-free
Outline: as §3

[16] = molecular target: LAT3 (Homo sapiens, UniProt O75387); experiment: Xenopus oocyte expression system, L-[14C]leucine uptake by LAT3; type: cell-based; settings: 1 and 10 µM compound; 50 µM substrate; 30 min
Outline: as §2

[17] = molecular target: SNAT2 (Homo sapiens, UniProt Q96QD8); experiment: Xenopus oocyte expression system, L-[14C]alanine uptake by SNAT2; type: cell-based; settings: 1 and 10 µM compound; 50 µM substrate; 30 min; ND96
Outline: as §2

[18] = molecular target: T1, LAT1; experiment: Sustained inhibition assay; type: cell-based; settings: reduction in inhibition over first 10 min after washout relative to 0 min
Outline: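 HEK293-hLAT1 cells exposed to test compound or 0.6% DMSO control in culture medium for 30 min at 37 °C. Washed three times and kept in fresh medium for 0, 10, 20, 30 or 60 min or 24 h. Then rinsed with Na⁺-free HBSS and given 1 µM L-[¹⁴C]leucine for 1 min. Uptake taken as % of control at each time. Reduction rate = (%uptake 10 min – %uptake 0 min)/(100 – %uptake 0 min) × 100. Three independent experiments, each in quadruplicate.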
Target sequence in this assay (Q01650 whole entry): as the sequence (Q01650 whole entry) above
Target sequence in this assay (P08195 103-630 partner): as the sequence (P08195 103-630 partner) above

[19] = molecular target: human LAT2 (Homo sapiens, UniProt Q9UHI5); experiment: Inhibition of L-[14C]alanine uptake in HEK293-hLAT2 cells; type: cell-based; settings: 0.1, 1 and 10 µM compound, 1 µM L-[14C]alanine
Outline: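 Stable HEK293-hLAT2 cells were seeded at 2.4 × 10⁵ cells/well on poly-D-lysine and grown 2 days. They were pre-incubated 10 min at 37 °C in Na⁺-free HBSS (choline chloride, 25 mM HEPES, pH 7.4). Uptake of 1 µM L-[¹⁴C]alanine ran for 1 min, with test compound (from DMSO stocks) added together with substrate. Cells were washed ice-cold, lysed in 0.1 N NaOH, counted by liquid scintillation, and lysate protein was measured by BCA.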

[20] = molecular target: B^0AT1 (Homo sapiens, UniProt Q695T7); experiment: Xenopus oocyte expression system, L-[14C]leucine uptake by B0AT1; type: cell-based; settings: 1 and 10 µM compound; 50 µM substrate; 30 min; ND96
Outline: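 B⁰AT1 cRNA (25 ng/oocyte) co-injected with equimolar collectrin cRNA into defolliculated Xenopus laevis oocytes, assayed 2–4 days later. Uptake of 50 µM L-[¹⁴C]leucine over 30 min at room temperature in ND96 (pH 7.5), with test compound at 1 or 10 µM. Water-injected oocytes served as controls. Scintillation counting; mean ± S.D., n = 5–13, three oocyte batches.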

[21] = liver; cited from earlier work
[22] = molecular target: TAT1 (Homo sapiens, UniProt Q8TF71); experiment: Xenopus oocyte expression system, L-[14C]tyrosine uptake by TAT1; type: cell-based; settings: 1 and 10 µM compound; 50 µM substrate; 30 min; Na+-free
Outline: as §3

[23] = system: HEK293-hLAT1 cells; experiment: Cell proliferation assay; type: cell-based; settings: Homo sapiens, 72 h, read-out: GI50 (proliferation)
Outline: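 HEK293 cells stably expressing human LAT1, kept in MEM with 10% FBS, non-essential amino acids and G418 (0.9 mg/mL) at 37 °C and 5% CO₂. Seeded at 1.5 × 10³ cells/well on poly-D-lysine and treated next day with test compound (0.003–30 µM) for 72 h. CCK-8 read-out. Inhibition = (C–T)/(C–T₀) × 100, with T₀ at 0 h. GI50 from curve fit; mean ± S.D., n = 4.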

[24] = molecular target: SNAT3 (Homo sapiens, UniProt Q99624); experiment: Xenopus oocyte expression system, L-[14C]glutamine uptake by SNAT3; type: cell-based; settings: 1 and 10 µM compound; 50 µM substrate; 30 min; ND96
Outline: as §2

[25] = molecular target: T1, LAT1; experiment: Temperature-dependent uptake of 14C-labeled compound in HEK293-hLAT1 cells; type: cell-based; settings: 1 µM 14C-labeled compound, 1 min, 37 °C vs on ice
Outline: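 HEK293-hLAT1 cells in Na⁺-free HBSS given 1 µM ¹⁴C-labelled test compound, or 1 µM L-[¹⁴C]leucine for comparison, for 1 min on ice or at 37 °C. Cell-associated radioactivity measured by scintillation counting of the lysate.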
Target sequence in this assay (Q01650 whole entry): as the sequence (Q01650 whole entry) above
Target sequence in this assay (P08195 103-630 partner): as the sequence (P08195 103-630 partner) above

[26] = system: HEK293-hLAT2 cells; experiment: Cell proliferation assay; type: cell-based, human; settings: 72 h, 0.003-30 µM
Outline: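 HEK293 cells stably expressing human LAT2, kept under G418 selection at 37 °C and 5% CO₂, were seeded at 1.5 × 10³ cells/well on poly-D-lysine. Next day they were exposed to test compound for 72 h, and cell number was read with CCK-8. Inhibition was calculated as (C – T)/(C – T₀) × 100, with T₀ taken at 0 h. GI₅₀ is the concentration giving 50% inhibition. Mean ± S.D., n = 4.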

[27] = molecular target: SNAT1 (Homo sapiens, UniProt Q9H2H9); experiment: Xenopus oocyte expression system, L-[14C]alanine uptake by SNAT1; type: cell-based; settings: 1 and 10 µM compound; 50 µM substrate; 30 min; ND96
Outline: as §2

[28] = molecular target: T1, LAT1; experiment: Xenopus oocyte expression system, L-[14C]leucine uptake by LAT1; type: cell-based; settings: 50 µM substrate, 30 min, Na+-free
Outline: as §1
Target sequence in this assay (Q01650 whole entry): as the sequence (Q01650 whole entry) above
Target sequence in this assay (P08195 102-630 partner): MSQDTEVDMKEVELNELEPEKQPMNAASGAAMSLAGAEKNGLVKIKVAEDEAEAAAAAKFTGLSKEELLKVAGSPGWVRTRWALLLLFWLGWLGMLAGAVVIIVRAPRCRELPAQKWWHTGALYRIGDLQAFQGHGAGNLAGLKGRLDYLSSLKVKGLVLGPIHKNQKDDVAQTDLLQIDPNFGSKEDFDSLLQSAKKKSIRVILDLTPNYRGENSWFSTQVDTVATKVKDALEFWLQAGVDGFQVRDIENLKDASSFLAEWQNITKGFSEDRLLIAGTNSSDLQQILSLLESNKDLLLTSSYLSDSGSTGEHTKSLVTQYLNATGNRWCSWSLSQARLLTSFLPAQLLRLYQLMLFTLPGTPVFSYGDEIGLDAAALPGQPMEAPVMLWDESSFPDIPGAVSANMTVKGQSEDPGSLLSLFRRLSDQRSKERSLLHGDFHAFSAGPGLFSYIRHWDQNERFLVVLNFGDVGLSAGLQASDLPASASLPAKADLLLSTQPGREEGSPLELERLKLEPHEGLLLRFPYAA

[29] = patients with advanced solid tumors; cited from earlier work

LAT2, sequence (Q9UHI5 whole entry): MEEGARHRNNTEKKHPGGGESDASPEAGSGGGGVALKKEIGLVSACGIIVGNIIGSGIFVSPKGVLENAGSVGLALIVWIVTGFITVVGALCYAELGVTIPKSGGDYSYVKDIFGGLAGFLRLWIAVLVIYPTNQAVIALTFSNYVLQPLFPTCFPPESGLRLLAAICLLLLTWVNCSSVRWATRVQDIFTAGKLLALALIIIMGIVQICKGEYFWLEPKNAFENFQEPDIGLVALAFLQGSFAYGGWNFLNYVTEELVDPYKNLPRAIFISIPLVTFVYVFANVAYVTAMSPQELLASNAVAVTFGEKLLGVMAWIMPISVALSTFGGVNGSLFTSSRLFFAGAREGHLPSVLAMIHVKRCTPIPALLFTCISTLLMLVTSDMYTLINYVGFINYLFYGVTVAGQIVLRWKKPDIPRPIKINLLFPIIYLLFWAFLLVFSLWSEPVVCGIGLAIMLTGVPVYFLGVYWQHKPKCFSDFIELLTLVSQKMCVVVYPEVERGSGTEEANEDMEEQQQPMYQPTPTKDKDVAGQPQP
LAT2, sequence (P08195 102-630 partner): as the sequence (P08195 102-630 partner) above
human LAT2, sequence (Q9UHI5 whole entry): as the sequence (Q9UHI5 whole entry) above
human LAT2, sequence (P08195 103-630 partner): as the sequence (P08195 103-630 partner) above
SNAT2, sequence (Q96QD8 whole entry): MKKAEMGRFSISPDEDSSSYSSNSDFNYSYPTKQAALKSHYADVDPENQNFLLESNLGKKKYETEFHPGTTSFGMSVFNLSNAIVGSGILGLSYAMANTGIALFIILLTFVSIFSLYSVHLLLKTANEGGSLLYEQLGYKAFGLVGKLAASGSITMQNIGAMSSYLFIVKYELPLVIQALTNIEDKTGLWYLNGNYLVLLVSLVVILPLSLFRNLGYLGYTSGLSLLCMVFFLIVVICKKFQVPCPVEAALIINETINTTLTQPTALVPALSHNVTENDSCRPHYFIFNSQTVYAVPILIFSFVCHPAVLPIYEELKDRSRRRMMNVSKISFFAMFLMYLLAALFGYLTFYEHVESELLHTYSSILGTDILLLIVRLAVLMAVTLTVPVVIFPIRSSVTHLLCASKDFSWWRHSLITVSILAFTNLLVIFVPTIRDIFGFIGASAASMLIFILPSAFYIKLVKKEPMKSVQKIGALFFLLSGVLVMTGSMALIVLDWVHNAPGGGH
SNAT5, sequence (Q8WUX1 whole entry): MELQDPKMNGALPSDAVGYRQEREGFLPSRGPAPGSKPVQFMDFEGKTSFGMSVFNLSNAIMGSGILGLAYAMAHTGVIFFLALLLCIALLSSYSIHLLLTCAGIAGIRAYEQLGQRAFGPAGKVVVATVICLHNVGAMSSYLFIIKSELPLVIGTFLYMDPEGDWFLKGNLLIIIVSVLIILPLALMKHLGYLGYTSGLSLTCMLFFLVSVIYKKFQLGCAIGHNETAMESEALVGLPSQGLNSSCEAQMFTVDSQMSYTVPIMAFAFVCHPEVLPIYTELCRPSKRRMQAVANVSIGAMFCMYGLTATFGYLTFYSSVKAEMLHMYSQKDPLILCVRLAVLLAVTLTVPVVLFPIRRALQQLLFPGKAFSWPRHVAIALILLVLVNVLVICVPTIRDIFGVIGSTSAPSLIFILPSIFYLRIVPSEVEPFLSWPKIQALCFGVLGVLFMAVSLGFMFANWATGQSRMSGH
TAT1, sequence (Q8TF71 whole entry): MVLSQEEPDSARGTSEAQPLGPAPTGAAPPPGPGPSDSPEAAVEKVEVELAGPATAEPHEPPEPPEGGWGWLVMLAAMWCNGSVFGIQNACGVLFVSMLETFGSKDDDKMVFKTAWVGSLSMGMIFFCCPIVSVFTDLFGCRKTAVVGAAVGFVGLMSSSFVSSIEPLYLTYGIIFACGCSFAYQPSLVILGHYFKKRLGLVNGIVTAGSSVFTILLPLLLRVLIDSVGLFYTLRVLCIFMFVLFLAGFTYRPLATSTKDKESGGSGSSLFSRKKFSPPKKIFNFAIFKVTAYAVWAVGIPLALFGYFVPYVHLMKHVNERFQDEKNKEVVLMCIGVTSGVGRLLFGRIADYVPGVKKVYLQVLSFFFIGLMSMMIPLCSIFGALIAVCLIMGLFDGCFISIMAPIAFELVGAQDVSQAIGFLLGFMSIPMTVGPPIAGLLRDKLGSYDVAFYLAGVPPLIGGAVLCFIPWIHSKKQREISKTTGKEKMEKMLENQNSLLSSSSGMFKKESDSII
ASCT2, sequence (Q15758 whole entry): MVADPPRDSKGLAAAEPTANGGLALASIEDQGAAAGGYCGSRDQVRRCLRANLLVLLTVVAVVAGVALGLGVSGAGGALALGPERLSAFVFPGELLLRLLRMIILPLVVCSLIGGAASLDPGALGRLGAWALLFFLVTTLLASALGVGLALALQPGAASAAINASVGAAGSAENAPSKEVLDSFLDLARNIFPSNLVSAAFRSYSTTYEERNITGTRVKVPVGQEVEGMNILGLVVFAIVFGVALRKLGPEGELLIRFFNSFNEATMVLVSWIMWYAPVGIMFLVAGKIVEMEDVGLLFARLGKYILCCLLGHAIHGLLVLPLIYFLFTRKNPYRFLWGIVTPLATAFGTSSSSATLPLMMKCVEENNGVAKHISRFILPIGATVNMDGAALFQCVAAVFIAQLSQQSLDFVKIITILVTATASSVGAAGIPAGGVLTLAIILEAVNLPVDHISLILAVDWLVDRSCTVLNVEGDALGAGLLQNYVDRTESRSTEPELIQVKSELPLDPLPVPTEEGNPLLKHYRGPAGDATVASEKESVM

NC1(C(=O)O)CC2CCC1C2 (centres unmarked) [BCH]
Transporters inhibited [1]: inhibit not only all system L transporters (LAT1, LAT2, LAT3, LAT4) but also B^0AT1 (system B^0) and ATB^0,+ (system B^0,+)

Nc1cc(COc2c(Cl)cc(C[C@H](N)C(=O)O)cc2Cl)c2oc(-c3ccccc3)nc2c1 [nanvuranlat, (2S)-2-amino-3-[4-[(5-amino-2-phenyl-1,3-benzoxazol-7-yl)methoxy]-3,5-dichlorophenyl]propanoic acid]
Growth inhibition of S2-LAT1 cells [2]: potently inhibited the growth | Ki [3]: 38.7 ± 5.1 nM | Inhibition of LAT1-mediated L-[14C]leucine uptake ([3]; 0.1, 1 and 10 µM compound, 1 µM L-[14C]leucine, HEK293-hLAT1): inhibited LAT1 in a concentration-dependent manner | Mode of LAT1 inhibition (Lineweaver-Burk plot) ([3]; HEK293-hLAT1, L-[14C]leucine): competitive inhibitors | Inhibition of y+LAT1-mediated L-[14C]leucine uptake [4]: Neither compound inhibited | Primary endpoint (progression-free survival) [5]: met its primary endpoint of improving progression-free survival | Inhibition of ASCT1-mediated L-[14C]alanine uptake [6]: no significant inhibition | Inhibition of y+LAT2-mediated L-[14C]leucine uptake [7]: Neither compound inhibited | Inhibition of SNAT5-mediated L-[14C]glutamine uptake [8]: no significant inhibition | Inhibition of LAT4-mediated L-[14C]leucine uptake [9]: no inhibitory effects | Inhibition of SNAT4-mediated L-[14C]alanine uptake [10]: non-significant trend towards inhibition | Inhibition of ATB0,+-mediated L-[14C]leucine uptake [11]: Neither compound inhibited | Inhibition of ASCT2-mediated L-[14C]alanine uptake [12]: no significant inhibition | Inhibition of LAT2-mediated L-[14C]alanine uptake [13]: neither nanvuranlat nor N-acetyl-nanvuranlat inhibited | Growth inhibition of S2-LAT2 cells [14]: minimal effects | Inhibition of b0,+-mediated L-[14C]cystine uptake [15]: Neither compound inhibited | Inhibition of LAT3-mediated L-[14C]leucine uptake [16]: no inhibitory effects | Inhibition of SNAT2-mediated L-[14C]alanine uptake [17]: no significant inhibition | Inhibition reduction rate [18]: 29.8% | Inhibition of LAT2-mediated L-[14C]alanine uptake [19]: neither compound exhibited inhibitory effects on LAT2 | Inhibition of B0AT1-mediated L-[14C]leucine uptake [20]: Neither compound inhibited | Metabolism [21]: rapidly metabolized to its N-acetyl derivative in the liver | Inhibition of TAT1-mediated L-[14C]tyrosine uptake [22]: Neither compound inhibited | GI50 [23]: 1830 ± 310 nM | Inhibition of SNAT3-mediated L-[14C]glutamine uptake [24]: no significant inhibition | Temperature dependence of cell-associated radioactivity (transport by LAT1) [25]: not transported by LAT1 | Inhibition of proliferation [26]: neither compound exhibited an inhibitory effect | Inhibition of SNAT1-mediated L-[14C]alanine uptake [27]: no significant inhibition | Inhibition of LAT1-mediated L-[14C]leucine uptake ([28]; 1 µM compound): significantly inhibited | Inhibition of LAT1-mediated L-[14C]leucine uptake ([28]; 10 µM compound): significantly inhibited | Safety profile in clinical trials [29]: acceptable safety profile
